Calls of active or inactive are those of the source. The rule behind the calls is not given here.

This note sets out measurements from ChEMBL document CHEMBL1152230, “Synthesis of (3,4-dimethoxyphenoxy)alkylamino acetamides as orexin-2 receptor antagonists” (Bioorg Med Chem Lett, 2008).

The target of test [1] is T1, Orexin receptor type 2 (Homo sapiens) (UniProt O43614).
T1 sequence (whole entry): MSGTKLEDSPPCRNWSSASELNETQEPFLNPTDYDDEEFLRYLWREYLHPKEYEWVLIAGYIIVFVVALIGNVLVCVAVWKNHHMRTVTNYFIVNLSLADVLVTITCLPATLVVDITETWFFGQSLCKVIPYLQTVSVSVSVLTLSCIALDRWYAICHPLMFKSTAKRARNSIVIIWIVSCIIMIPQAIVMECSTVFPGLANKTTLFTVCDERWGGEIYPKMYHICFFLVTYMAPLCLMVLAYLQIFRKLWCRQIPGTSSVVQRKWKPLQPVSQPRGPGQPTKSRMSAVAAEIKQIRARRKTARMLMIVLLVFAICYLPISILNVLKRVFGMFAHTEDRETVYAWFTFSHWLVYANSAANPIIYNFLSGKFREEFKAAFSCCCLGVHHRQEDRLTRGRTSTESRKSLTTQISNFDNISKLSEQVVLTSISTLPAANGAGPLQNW
Description: Agonist activity at human OX2 receptor expressed in HEK293 cells assessed as effect on human orexin-A-stimulated calcium release by FLIPR assay. It is filed as functional, cell-based.

For the next test, the target named is T2, Orexin receptor type 2 (Homo sapiens, UniProt O43614).
T2 sequence (O43614 whole entry): T1 sequence (whole entry)
Description: Antagonist activity at human OX2 receptor expressed in HEK293 cells assessed as inhibition of human orexin-A-stimulated calcium release by FLIPR assay. It is filed as functional, cell-based. The method, boiled down:
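HEK293/OX2-R cells, 20,000/well, were grown 24 h at 37 °C. They were loaded with Calcium 3 no-wash dye in HBSS/20 mM HEPES pH 7.5/BSA with 2.5 mM probenecid final, for 30 min at 37 °C, then 30-90 min at room temperature. FLIPR fluorescence was read for 125 s.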

Take `COc1ccc(OCCCN(CC(=O)NCc2ccccc2)Cc2ccccc2)cc1OC`: the result in test [1] was inactive. The IC50 at Orexin receptor type 2 (read-out: pIC50 (converted)) was 51.3 nM.
For the molecule `COc1ccc(OCCN(CC(=O)NCc2ccccc2)Cc2ccc(F)c(F)c2)cc1OC`, the result in test [1] was inactive. Moreover, the results for the IC50 at Orexin receptor type 2 (read-out: IC50) and at Orexin receptor type 2 (read-out: pIC50 (converted)) were less than 30 nM and 18.6 nM, respectively.
Regarding `COc1ccc(OCCCN(CC(=O)NCc2ccccc2)Cc2ccc(F)c(F)c2)cc1OC`, in test [1], the result was inactive. For the same molecule, on Orexin receptor type 2 (read-out: pIC50 (converted)), the IC50 is 107 nM.
Regarding `COc1ccc(OCCCN(CC(=O)NCc2ccccc2)Cc2cccs2)cc1OC`, the result in test [1] was inactive. The IC50 at Orexin receptor type 2 (read-out: pIC50 (converted)) is 132 nM.
The corresponding values for `COc1ccc(OCCN(CC(=O)NCc2ccccc2Cl)Cc2ccc(F)c(F)c2)cc1OC` are “inactive” and 81.3 nM.
The corresponding values for `COc1ccc(OCCN(CC(=O)NCC(C)C)Cc2ccccc2)cc1OC` are “inactive” and 302 nM.
The corresponding values for `COc1ccc(OCCN(CC(=O)NCC(C)C)Cc2cccs2)cc1OC` are “inactive” and 324 nM.
For `COc1ccc(OCCN(CC(=O)NCc2ccccc2)Cc2cccs2)cc1OC`, the outcome in test [1] was inactive. In addition, the IC50 at Orexin receptor type 2 (read-out: pIC50 (converted)) is 110 nM.
The corresponding values for `COc1ccc(OCCN(CC(=O)NCc2ccccc2Cl)Cc2ccccc2)cc1OC` are “inactive” and 151 nM.
On to `COc1ccc(OCCN(CC(=O)NCc2ccccc2Cl)Cc2ccc(F)cc2)cc1OC`, for which, in test [1], the result was inactive. The IC50 on Orexin receptor type 2 (read-out: pIC50 (converted)) was 138 nM.
The corresponding values for `COc1ccc(OCCN(CC(=O)NCC(C)C)Cc2ccc(F)c(F)c2)cc1OC` are “inactive” and 229 nM.
Regarding `COc1ccc(OCCN(CC(=O)NCc2ccccc2)Cc2ccccc2)cc1OC`, the result in test [1] was inactive. Further, the results for the IC50 at Orexin receptor type 2 (read-out: IC50) and on Orexin receptor type 2 (read-out: pIC50 (converted)) were less than 30 nM and 25.1 nM, respectively.
In the same order, the values of `COc1ccc(OCCN(CC(=O)NCc2ccccc2)Cc2ccc(F)cc2)cc1OC` are “inactive”, less than 30 nM and 19.5 nM.
In the case of `COc1ccc(OCCN(CC(=O)NCc2ccccc2Cl)Cc2cccs2)cc1OC`, the result in test [1] was inactive. Further, the IC50 on Orexin receptor type 2 (read-out: pIC50 (converted)) is 195 nM.
In the case of `COc1ccc(OCCN(CC(=O)NCC(C)C)Cc2ccc(F)cc2)cc1OC`, in test [1], the outcome was inactive. In addition, the IC50 at Orexin receptor type 2 (read-out: pIC50 (converted)) is 562 nM.
